We go through 27 molecules from ChEMBL document CHEMBL1134462, “Toward a rational design of peptide inhibitors of ribonucleotide reductase: structure-function and modeling studies” (J Med Chem, 2001).

A short description of the experiment: Relative dissociation constant evaluated against mouse Ribonucleotide Reductase (RR). A digest of the protocol: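 Competition of free ligand with column-bound FTLDADF (Sepharose mixed ~60:40 with underivatized Sepharose) for mouse R1. mR1 (4.4 μM) premixed with ligand (typically 100 μM) in 50 mM Tris pH 8.5, 10 mM DTT, 100 μM dTTP, held 30 min on spin column, then centrifuged. Eluted R1 measured by Bradford assay, duplicates; Kd derived from elution versus no-ligand control, expressed relative to AcFTLDADF standard.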

The molecule `CC(=O)N[C@@H](Cc1ccccc1)C(=O)N[C@H](C(=O)N[C@@H](CC(C)C)C(=O)N[C@@H](CC(=O)O)C(=O)N[C@@H](C)C(=O)N[C@@H](CC(=O)O)C(=O)N[C@@H](Cc1ccc([N+](=O)[O-])cc1)C(=O)O)[C@H](C)O` returned a Relative Kd above 30.

`CC(=O)N[C@@H](Cc1ccccc1)C(=O)N[C@H](C(=O)N[C@@H](CC(C)C)C(=O)N[C@@H](CC(=O)O)C(=O)N[C@@H](C)C(=O)N[C@@H](CC(=O)O)C(=O)N[C@@H](Cc1ccc(N)cc1)C(=O)O)[C@H](C)O` yielded a Relative Kd of 23.

`CC(=O)N[C@@H](Cc1ccccc1)C(=O)N[C@H](C(=O)N[C@@H](CC(C)C)C(=O)N[C@@H](CC(=O)O)C(=O)N[C@@H](C)C(=O)N[C@@H](CC(=O)O)C(=O)N[C@H](C(=O)O)c1ccccc1)[C@H](C)O` registered a Relative Kd of 24.

The molecule `CC(=O)N[C@@H](Cc1ccccc1)C(=O)N[C@H](C(=O)N[C@@H](CC(C)C)C(=O)N[C@@H](CC(=O)O)C(=O)N[C@@H](C)C(=O)N[C@@H](CC(=O)O)C(=O)N[C@@H](Cc1c(F)c(F)c(F)c(F)c1F)C(=O)O)[C@H](C)O` returned a Relative Kd of 16.

`CC(=O)N[C@@H](Cc1ccccc1)C(=O)N[C@H](C(=O)N[C@@H](CC(C)C)C(=O)N[C@@H](CC(=O)O)C(=O)N[C@@H](C)C(=O)N[C@@H](CC(=O)O)C(=O)N[C@@H](Cc1c[nH]c2ccccc12)C(=O)O)[C@H](C)O` yielded a Relative Kd of 10.

In turn, `CC(=O)N[C@@H](Cc1ccccc1)C(=O)N[C@H](C(=O)N[C@@H](CC(C)C)C(=O)N[C@@H](CC(=O)O)C(=O)N[C@@H](C)C(=O)N[C@@H](CC(=O)O)C(=O)N[C@@H](Cc1ccc(C)cc1)C(=O)O)[C@H](C)O` yielded a Relative Kd of 4.7.

Regarding `CC(=O)N[C@H](C(=O)N[C@H](C(=O)N[C@@H](CC(C)C)C(=O)N[C@@H](CC(=O)O)C(=O)N[C@@H](C)C(=O)N[C@@H](CC(=O)O)C(=O)N[C@@H](Cc1ccccc1)C(=O)O)[C@H](C)O)C(C)C`, the Relative Kd was above 30.

`CC(=O)N[C@@H](Cc1ccccc1)C(=O)N[C@H](C(=O)N[C@@H](CC(C)C)C(=O)N[C@@H](CC(=O)O)C(=O)N[C@@H](C)C(=O)N[C@@H](CC(=O)O)C(=O)N[C@@H](CCC(N)=O)C(=O)O)[C@H](C)O` showed a Relative Kd above 30.

For `COc1cccc(C[C@H](NC(=O)[C@H](CC(=O)O)NC(=O)[C@H](C)NC(=O)[C@H](CC(=O)O)NC(=O)[C@H](CC(C)C)NC(=O)[C@@H](NC(=O)[C@H](Cc2ccccc2)NC(C)=O)[C@H](C)O)C(=O)O)c1`, the Relative Kd was found to be 8.2.

`CC(=O)N[C@@H](Cc1ccccc1)C(=O)N[C@H](C(=O)N[C@@H](CC(C)C)C(=O)N[C@@H](CC(=O)O)C(=O)N[C@@H](C)C(=O)N[C@@H](CC(=O)O)C(=O)N[C@H](Cc1ccccc1)C(=O)O)[C@H](C)O`: the Relative Kd was 8.6.

`COc1ccc(CC(=O)N[C@@H](Cc2ccccc2)C(=O)N[C@H](C(=O)N[C@@H](CC(C)C)C(=O)N[C@@H](CC(=O)O)C(=O)N[C@@H](C)C(=O)N[C@@H](CC(=O)O)C(=O)N[C@@H](Cc2ccccc2)C(=O)O)[C@H](C)O)cc1` yielded a Relative Kd of 0.8.

With `CC(=O)N[C@@H](Cc1ccccc1)C(=O)N[C@H](C(=O)N[C@@H](CC(C)C)C(=O)N[C@@H](CC(=O)O)C(=O)N[C@@H](C)C(=O)N[C@@H](CC(=O)O)C(=O)N[C@@H](Cc1ccccc1F)C(=O)O)[C@H](C)O`, the Relative Kd worked out at 2.

Molecule `CCC(=O)N[C@@H](Cc1ccccc1)C(=O)N[C@H](C(=O)N[C@@H](CC(C)C)C(=O)N[C@@H](CC(=O)O)C(=O)N[C@@H](C)C(=O)N[C@@H](CC(=O)O)C(=O)N[C@@H](Cc1ccccc1)C(=O)O)[C@H](C)O` yielded a Relative Kd of 6.3.

The molecule `CC(C)C[C@H](NC(=O)[C@@H](NC(=O)[C@H](Cc1ccccc1)NC(=O)Cc1ccc([N+](=O)[O-])cc1)[C@H](C)O)C(=O)N[C@@H](CC(=O)O)C(=O)N[C@@H](C)C(=O)N[C@@H](CC(=O)O)C(=O)N[C@@H](Cc1ccccc1)C(=O)O` had a Relative Kd of 0.8.

Molecule `COc1ccc(C[C@H](NC(=O)[C@H](CC(=O)O)NC(=O)[C@H](C)NC(=O)[C@H](CC(=O)O)NC(=O)[C@H](CC(C)C)NC(=O)[C@@H](NC(=O)[C@H](Cc2ccccc2)NC(C)=O)[C@H](C)O)C(=O)O)cc1` displayed a Relative Kd of 16.

In turn, `CC(=O)N[C@@H](Cc1ccccc1)C(=O)N[C@H](C(=O)N[C@@H](CC(C)C)C(=O)N[C@@H](CC(=O)O)C(=O)N[C@@H](C)C(=O)N[C@@H](CC(=O)O)C(=O)N[C@@H](Cc1cccc(O)c1)C(=O)O)[C@H](C)O` gave a Relative Kd of 6.3.

On to `CC(=O)N[C@@H](Cc1ccccc1)C(=O)N[C@H](C(=O)N[C@@H](CC(C)C)C(=O)N[C@@H](CC(=O)O)C(=O)N[C@@H](C)C(=O)N[C@@H](CC(=O)O)C(=O)N[C@@H](Cc1ccc(O)cc1)C(=O)O)[C@H](C)O`, for which the Relative Kd came to 24.

As for `CC(C)C[C@H](NC(=O)[C@@H](NC(=O)[C@H](Cc1ccccc1)NC(=O)c1ccccc1)[C@H](C)O)C(=O)N[C@@H](CC(=O)O)C(=O)N[C@@H](C)C(=O)N[C@@H](CC(=O)O)C(=O)N[C@@H](Cc1ccccc1)C(=O)O`, the Relative Kd came out at 1.9.

In the case of `CC(=O)N[C@@H](C)C(=O)N[C@H](C(=O)N[C@@H](CC(C)C)C(=O)N[C@@H](CC(=O)O)C(=O)N[C@@H](C)C(=O)N[C@@H](CC(=O)O)C(=O)N[C@@H](Cc1ccccc1)C(=O)O)[C@H](C)O`, the Relative Kd is above 30.

Regarding `CC(=O)N[C@H](C(=O)N[C@H](C(=O)N[C@@H](CC(C)C)C(=O)N[C@@H](CC(=O)O)C(=O)N[C@@H](C)C(=O)N[C@@H](CC(=O)O)C(=O)N[C@@H](Cc1ccccc1)C(=O)O)[C@H](C)O)c1ccccc1`, the Relative Kd turned out to be 6.6.

As for `COc1ccccc1C[C@H](NC(=O)[C@H](CC(=O)O)NC(=O)[C@H](C)NC(=O)[C@H](CC(=O)O)NC(=O)[C@H](CC(C)C)NC(=O)[C@@H](NC(=O)[C@H](Cc1ccccc1)NC(C)=O)[C@H](C)O)C(=O)O`, the Relative Kd was above 30.

For `CC(=O)N[C@@H](Cc1ccccc1)C(=O)N[C@H](C(=O)N[C@@H](CC(C)C)C(=O)N[C@@H](CC(=O)O)C(=O)N[C@@H](C)C(=O)N[C@@H](CC(=O)O)C(=O)N[C@@H](Cc1ccccc1)C(N)=O)[C@H](C)O`, the Relative Kd was above 30.

Molecule `CC(C)C[C@H](NC(=O)[C@@H](NC(=O)[C@H](Cc1ccccc1)NC(=O)OCC1c2ccccc2-c2ccccc21)[C@H](C)O)C(=O)N[C@@H](CC(=O)O)C(=O)N[C@@H](C)C(=O)N[C@@H](CC(=O)O)C(=O)N[C@@H](Cc1ccccc1)C(=O)O` gave a Relative Kd of 1.4.

Molecule `CC(C)C[C@H](NC(=O)[C@@H](NC(=O)[C@H](Cc1ccccc1)NC=O)[C@H](C)O)C(=O)N[C@@H](CC(=O)O)C(=O)N[C@@H](C)C(=O)N[C@@H](CC(=O)O)C(=O)N[C@@H](Cc1ccccc1)C(=O)O` gave a Relative Kd of 2.4.

In turn, `CC(C)C[C@H](NC(=O)[C@@H](NC(=O)[C@H](Cc1ccccc1)NC(=O)c1ccnc(-c2cc(C(=O)O)ccn2)c1)[C@H](C)O)C(=O)N[C@@H](CC(=O)O)C(=O)N[C@@H](C)C(=O)N[C@@H](CC(=O)O)C(=O)N[C@@H](Cc1ccccc1)C(=O)O` gave a Relative Kd of 0.6.

`CCCC(=O)N[C@@H](Cc1ccccc1)C(=O)N[C@H](C(=O)N[C@@H](CC(C)C)C(=O)N[C@@H](CC(=O)O)C(=O)N[C@@H](C)C(=O)N[C@@H](CC(=O)O)C(=O)N[C@@H](Cc1ccccc1)C(=O)O)[C@H](C)O`: the Relative Kd turned out to be 1.

In turn, `CC(=O)N[C@@H](Cc1ccccc1)C(=O)N[C@H](C(=O)N[C@@H](CC(C)C)C(=O)N[C@@H](CC(=O)O)C(=O)N[C@@H](C)C(=O)N[C@@H](CC(=O)O)C(=O)N[C@@H](Cc1ccccc1O)C(=O)O)[C@H](C)O` displayed a Relative Kd of 26.
